Measured values taken from ChEMBL document CHEMBL5724801, “EUbOPEN Chemogenomics Library - Multiplex” (2024).
Several values for one entry are separate records, joined by “and”; a condition that tells them apart may be missing. Identical values can stand only once.

Tested on: Fibroblast
Assay: Multiplex assay against human fibroblast
Type: toxicity, cell-based
Procedure, shortened: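 Tubulin, mitochondrial-mass and membrane-permeability phenotypes are per cents of healthy-nucleus cells. Cells were gated by CellPathfinder machine learning into Hoechst high-intensity objects or normal cells, normal cells into healthy, pyknosed or fragmented nuclei, and pyknosed cells into mitotic or apoptotic. Before that, live cells stained at seeding with Hoechst33342, BioTracker Green Microtubule Cytoskeleton Dye, MitoTracker Red and Annexin V Alexa Fluor 680 were imaged on a CQ1 microscope at 37°C and 5% CO2 after compound addition.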

[1] = 12 h, 1 µM, compound concentration 1 uM
[2] = 12 h, 10 µM, compound concentration 10 uM
[3] = 24 h, 1 µM, compound concentration 1 uM
[4] = 24 h, 10 µM, compound concentration 10 uM
[5] = 48 h, 1 µM, compound concentration 1 uM
[6] = 48 h, 10 µM, compound concentration 10 uM

Cl.Cl.OCCOCCN1CCN(C(c2ccccc2)c2ccc(Cl)cc2)CC1 (stereo unspecified) [HYDROXYZINE HYDROCHLORIDE]
Population Apoptotic (%) [1]: 43% and 51% | Population Fragmented Nuclei (%) [1]: 11% and 22% | Population Healthy Nuclei (%) [1]: 75% and 57% | Population Hoechst High Intensity Objects (%) [1]: 1% and 7% | Population Membrane Permeable-Phenotype (%) [1]: 0% and 8% | Population Mitochondria Different-Phenotype (%) [1]: 4% and 6% | Population Mitotic Cells (%) [1]: 56% and 48% | Population Normal (%) [1]: 98% and 92% | Population Pyknosed Nuclei (%) [1]: 13% and 20% | Population Tubulin-Different-Phenotype (%) [1]: 25% and 46% | Total Cell Count [1]: 177 and 155 | Population Apoptotic (%) [2]: 47% and 40% | Population Fragmented Nuclei (%) [2]: 27% and 19% | Population Healthy Nuclei (%) [2]: 58% and 47% | Population Hoechst High Intensity Objects (%) [2]: 2% and 7% | Population Membrane Permeable-Phenotype (%) [2]: 0% and 7% | Population Mitochondria Different-Phenotype (%) [2]: 14% and 6% | Population Mitotic Cells (%) [2]: 52% and 59% | Population Normal (%) [2]: 97% and 92% | Population Pyknosed Nuclei (%) [2]: 14% and 32% | Population Tubulin-Different-Phenotype (%) [2]: 45% and 58% | Total Cell Count [2]: 247 and 178 | Population Apoptotic (%) [3]: 30% and 44% | Population Fragmented Nuclei (%) [3]: 9% and 26% | Population Healthy Nuclei (%) [3]: 78% and 54% | Population Hoechst High Intensity Objects (%) [3]: 1% and 5% | Population Membrane Permeable-Phenotype (%) [3]: 2% and 5% | Population Mitochondria Different-Phenotype (%) [3]: 6% and 3% | Population Mitotic Cells (%) [3]: 70% and 55% | Population Normal (%) [3]: 98% and 94% | Population Pyknosed Nuclei (%) [3]: 12% and 18% | Population Tubulin-Different-Phenotype (%) [3]: 30% and 47% | Total Cell Count [3]: 163 and 154 | Population Apoptotic (%) [4]: 51% and 36% | Population Fragmented Nuclei (%) [4]: 28% and 29% | Population Healthy Nuclei (%) [4]: 62% and 50% | Population Hoechst High Intensity Objects (%) [4]: 1% and 9% | Population Membrane Permeable-Phenotype (%) [4]: 1% and 6% | Population Mitochondria Different-Phenotype (%) [4]: 10% and 6% | Population Mitotic Cells (%) [4]: 48% and 63% | Population Normal (%) [4]: 98% and 90% | Population Pyknosed Nuclei (%) [4]: 9% and 20% | Population Tubulin-Different-Phenotype (%) [4]: 47% and 66% | Total Cell Count [4]: 284 and 198 | Population Apoptotic (%) [5]: 60% and 42% | Population Fragmented Nuclei (%) [5]: 17% and 34% | Population Healthy Nuclei (%) [5]: 68% and 56% | Population Hoechst High Intensity Objects (%) [5]: 4% and 3% | Population Membrane Permeable-Phenotype (%) [5]: 0% and 2% | Population Mitochondria Different-Phenotype (%) [5]: 3% and 5% | Population Mitotic Cells (%) [5]: 39% and 57% | Population Normal (%) [5]: 95% and 96% | Population Pyknosed Nuclei (%) [5]: 13% and 9% | Population Tubulin-Different-Phenotype (%) [5]: 31% and 44% | Total Cell Count [5]: 175 and 155 | Population Apoptotic (%) [6]: 80% and 37% | Population Fragmented Nuclei (%) [6]: 22% and 36% | Population Healthy Nuclei (%) [6]: 69% and 47% | Population Hoechst High Intensity Objects (%) [6]: 4% and 6% | Population Membrane Permeable-Phenotype (%) [6]: 0% and 11% | Population Mitochondria Different-Phenotype (%) [6]: 7% and 2% | Population Normal (%) [6]: 95% and 94% | Population Pyknosed Nuclei (%) [6]: 8% and 15% | Population Tubulin-Different-Phenotype (%) [6]: 62% and 57% | Total Cell Count [6]: 272 and 200

Nc1nc(-c2ccco2)c2cnn(Cc3ccccc3F)c2n1
Population Apoptotic (%) [1]: 50% and 45% | Population Healthy Nuclei (%) [1]: 78% and 50% | Population Hoechst High Intensity Objects (%) [1]: 0% and 6% | Population Membrane Permeable-Phenotype (%) [1]: 1% and 2% | Population Mitochondria Different-Phenotype (%) [1]: 2% and 5% | Population Mitotic Cells (%) [1]: 50% and 54% | Population Normal (%) [1]: 99% and 93% | Population Pyknosed Nuclei (%) [1]: 11% and 17% | Population Tubulin-Different-Phenotype (%) [1]: 26% and 42% | Total Cell Count [1]: 189 and 144 | Population Apoptotic (%) [2]: 54% and 47% | Population Fragmented Nuclei (%) [2]: 16% and 39% | Population Healthy Nuclei (%) [2]: 61% and 44% | Population Hoechst High Intensity Objects (%) [2]: 8% and 10% | Population Membrane Permeable-Phenotype (%) [2]: 0% and 5% | Population Mitochondria Different-Phenotype (%) [2]: 7% and 13% | Population Mitotic Cells (%) [2]: 45% and 52% | Population Normal (%) [2]: 91% and 89% | Population Pyknosed Nuclei (%) [2]: 21% and 16% | Population Tubulin-Different-Phenotype (%) [2]: 38% and 51% | Total Cell Count [2]: 123 and 147 | Population Apoptotic (%) [3]: 50% and 56% | Population Healthy Nuclei (%) [3]: 82% and 53% | Population Hoechst High Intensity Objects (%) [3]: 0% and 6% | Population Membrane Permeable-Phenotype (%) [3]: 0% and 4% | Population Mitochondria Different-Phenotype (%) [3]: 2% and 5% | Population Mitotic Cells (%) [3]: 50% and 43% | Population Normal (%) [3]: 100% and 93% | Population Pyknosed Nuclei (%) [3]: 7% and 17% | Population Tubulin-Different-Phenotype (%) [3]: 24% and 37% | Total Cell Count [3]: 180 and 139 | Population Apoptotic (%) [4]: 70% and 43% | Population Fragmented Nuclei (%) [4]: 19% and 43% | Population Healthy Nuclei (%) [4]: 66% and 44% | Population Hoechst High Intensity Objects (%) [4]: 6% and 8% | Population Mitochondria Different-Phenotype (%) [4]: 8% and 5% | Population Mitotic Cells (%) [4]: 29% and 56% | Population Normal (%) [4]: 93% and 91% | Population Pyknosed Nuclei (%) [4]: 14% and 11% | Population Tubulin-Different-Phenotype (%) [4]: 39% and 46% | Total Cell Count [4]: 127 and 147 | Population Apoptotic (%) [5]: 45% and 57% | Population Fragmented Nuclei (%) [5]: 16% and 41% | Population Healthy Nuclei (%) [5]: 77% and 48% | Population Hoechst High Intensity Objects (%) [5]: 3% and 6% | Population Membrane Permeable-Phenotype (%) [5]: 2% and 4% | Population Mitochondria Different-Phenotype (%) [5]: 1% and 9% | Population Mitotic Cells (%) [5]: 54% and 42% | Population Normal (%) [5]: 96% and 93% | Population Pyknosed Nuclei (%) [5]: 6% and 10% | Population Tubulin-Different-Phenotype (%) [5]: 26% and 37% | Total Cell Count [5]: 182 and 147 | Population Apoptotic (%) [6]: 80% and 50% | Population Fragmented Nuclei (%) [6]: 25% and 50% | Population Healthy Nuclei (%) [6]: 65% and 38% | Population Hoechst High Intensity Objects (%) [6]: 9% and 5% | Population Membrane Permeable-Phenotype (%) [6]: 0% and 16% | Population Mitochondria Different-Phenotype (%) [6]: 10% | Population Mitotic Cells (%) [6]: 20% and 50% | Population Normal (%) [6]: 90% and 94% | Population Pyknosed Nuclei (%) [6]: 9% and 10% | Population Tubulin-Different-Phenotype (%) [6]: 27% and 51% | Total Cell Count [6]: 115 and 155

Cc1c(-c2cc(-c3ccccc3Cl)no2)cnn1C1CCNCC1.Cl
Population Fragmented Nuclei (%) [1]: 12.32% and 5.31% | Population Healthy Nuclei (%) [1]: 58.77% and 79.2% | Population Hoechst High Intensity Objects (%) [1]: 0% | Population Membrane Permeable-Phenotype (%) [1]: 4.03% and 3.91% | Population Mitochondria Different-Phenotype (%) [1]: 17.74% and 8.94% | Population Mitotic Cells (%) [1]: 93.44% and 68.57% | Population Normal (%) [1]: 100% | Population Pyknosed Nuclei (%) [1]: 28.91% and 15.49% | Population Tubulin-Different-Phenotype (%) [1]: 32.26% and 22.91% | Total Cell Count [1]: 211 and 226 | Population Apoptotic (%) [2]: 18.52% and 39.56% | Population Fragmented Nuclei (%) [2]: 8.72% and 4.05% | Population Healthy Nuclei (%) [2]: 41.74% and 54.95% | Population Hoechst High Intensity Objects (%) [2]: 0% | Population Membrane Permeable-Phenotype (%) [2]: 10.99% and 13.93% | Population Mitochondria Different-Phenotype (%) [2]: 46.15% and 28.69% | Population Mitotic Cells (%) [2]: 81.48% and 60.44% | Population Normal (%) [2]: 100% | Population Pyknosed Nuclei (%) [2]: 49.54% and 40.99% | Population Tubulin-Different-Phenotype (%) [2]: 73.63% and 83.61% | Total Cell Count [2]: 218 and 222 | Population Apoptotic (%) [3]: 8% and 20.83% | Population Fragmented Nuclei (%) [3]: 12.4% and 7.5% | Population Healthy Nuclei (%) [3]: 67.6% and 82.5% | Population Hoechst High Intensity Objects (%) [3]: 0% | Population Membrane Permeable-Phenotype (%) [3]: 4.73% and 1.01% | Population Mitochondria Different-Phenotype (%) [3]: 7.69% and 3.54% | Population Mitotic Cells (%) [3]: 92% and 79.17% | Population Normal (%) [3]: 100% | Population Pyknosed Nuclei (%) [3]: 20% and 10% | Population Tubulin-Different-Phenotype (%) [3]: 33.73% and 29.8% | Total Cell Count [3]: 250 and 240 | Population Apoptotic (%) [4]: 36.97% and 65.81% | Population Fragmented Nuclei (%) [4]: 10.44% and 3.51% | Population Healthy Nuclei (%) [4]: 24.18% and 28.07% | Population Hoechst High Intensity Objects (%) [4]: 0% | Population Membrane Permeable-Phenotype (%) [4]: 25% and 20.83% | Population Mitochondria Different-Phenotype (%) [4]: 63.64% and 60.42% | Population Mitotic Cells (%) [4]: 63.03% and 34.19% | Population Normal (%) [4]: 100% | Population Pyknosed Nuclei (%) [4]: 65.38% and 68.42% | Population Tubulin-Different-Phenotype (%) [4]: 72.73% and 68.75% | Total Cell Count [4]: 182 and 171 | Population Apoptotic (%) [5]: 25% and 11.11% | Population Fragmented Nuclei (%) [5]: 10.69% and 10.92% | Population Healthy Nuclei (%) [5]: 83.79% and 85.92% | Population Hoechst High Intensity Objects (%) [5]: 0% | Population Membrane Permeable-Phenotype (%) [5]: 4.12% and 11.48% | Population Mitochondria Different-Phenotype (%) [5]: 9.05% and 0.82% | Population Mitotic Cells (%) [5]: 75% and 88.89% | Population Normal (%) [5]: 100% | Population Pyknosed Nuclei (%) [5]: 5.52% and 3.17% | Population Tubulin-Different-Phenotype (%) [5]: 31.28% and 31.15% | Total Cell Count [5]: 290 and 284 | Population Apoptotic (%) [6]: 53.41% and 92.06% | Population Fragmented Nuclei (%) [6]: 14.67% and 6.71% | Population Healthy Nuclei (%) [6]: 37.5% and 51.01% | Population Hoechst High Intensity Objects (%) [6]: 0% | Population Mitochondria Different-Phenotype (%) [6]: 43.48% and 21.05% | Population Normal (%) [6]: 100% | Population Pyknosed Nuclei (%) [6]: 47.83% and 42.28% | Population Tubulin-Different-Phenotype (%) [6]: 15.94% and 32.89% | Total Cell Count [6]: 184 and 149
